{
  "source": "paper PMC5519285",
  "about": "(Pharmacology, biochemistry, and behavior, 2017)",
  "key": {"mice": {"test_system": "mice", "conditions": "ref Lewter et al., 2017; cited from earlier work"}, "rats [1]": {"test_system": "rats", "conditions": "cited from earlier work"}, "hGABAAR (α2β3γ2)": {"target": "hGABAAR (α2β3γ2) (Homo sapiens, UniProt P18507+P47869)", "sequence (P47869 29-451)": "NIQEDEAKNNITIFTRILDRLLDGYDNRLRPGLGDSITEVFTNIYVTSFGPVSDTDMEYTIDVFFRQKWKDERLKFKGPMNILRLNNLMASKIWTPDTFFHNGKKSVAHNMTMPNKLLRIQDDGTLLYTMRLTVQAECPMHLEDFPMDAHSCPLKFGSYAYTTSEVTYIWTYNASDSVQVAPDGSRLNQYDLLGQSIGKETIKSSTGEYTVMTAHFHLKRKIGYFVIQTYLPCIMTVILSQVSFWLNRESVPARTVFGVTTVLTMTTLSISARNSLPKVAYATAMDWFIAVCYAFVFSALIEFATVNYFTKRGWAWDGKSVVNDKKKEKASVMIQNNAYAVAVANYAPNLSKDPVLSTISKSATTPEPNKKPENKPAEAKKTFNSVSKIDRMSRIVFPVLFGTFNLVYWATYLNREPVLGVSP", "sequence (P28472 26-473 partner)": "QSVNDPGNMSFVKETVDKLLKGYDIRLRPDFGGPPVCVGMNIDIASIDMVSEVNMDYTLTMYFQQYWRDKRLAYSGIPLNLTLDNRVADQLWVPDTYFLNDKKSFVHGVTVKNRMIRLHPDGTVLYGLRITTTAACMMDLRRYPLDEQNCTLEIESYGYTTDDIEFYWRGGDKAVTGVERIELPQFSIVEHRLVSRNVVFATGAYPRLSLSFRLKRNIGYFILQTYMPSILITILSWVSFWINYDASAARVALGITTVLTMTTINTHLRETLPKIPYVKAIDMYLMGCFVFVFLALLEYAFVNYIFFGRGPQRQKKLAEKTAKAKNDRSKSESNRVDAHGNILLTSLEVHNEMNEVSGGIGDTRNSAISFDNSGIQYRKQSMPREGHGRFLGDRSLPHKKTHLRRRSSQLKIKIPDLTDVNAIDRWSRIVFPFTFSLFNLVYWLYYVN", "sequence (P18507 40-475)": "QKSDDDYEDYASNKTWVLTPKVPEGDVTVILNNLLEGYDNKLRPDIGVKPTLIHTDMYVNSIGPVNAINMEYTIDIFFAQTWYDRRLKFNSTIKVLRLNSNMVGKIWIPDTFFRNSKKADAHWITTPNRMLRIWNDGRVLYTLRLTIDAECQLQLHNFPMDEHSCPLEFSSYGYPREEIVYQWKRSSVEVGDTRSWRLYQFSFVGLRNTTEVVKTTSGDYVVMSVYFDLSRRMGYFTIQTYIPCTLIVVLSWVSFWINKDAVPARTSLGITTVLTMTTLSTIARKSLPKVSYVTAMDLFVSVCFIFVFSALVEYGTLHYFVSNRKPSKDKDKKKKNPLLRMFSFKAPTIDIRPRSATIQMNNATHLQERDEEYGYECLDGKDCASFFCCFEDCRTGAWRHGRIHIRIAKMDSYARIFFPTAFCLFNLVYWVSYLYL", "assay_type": "cell-based"}, "hGABAAR (α1β3γ2)": {"target": "hGABAAR (α1β3γ2) (Homo sapiens, UniProt P14867+P18507)", "sequence (P14867 28-456)": "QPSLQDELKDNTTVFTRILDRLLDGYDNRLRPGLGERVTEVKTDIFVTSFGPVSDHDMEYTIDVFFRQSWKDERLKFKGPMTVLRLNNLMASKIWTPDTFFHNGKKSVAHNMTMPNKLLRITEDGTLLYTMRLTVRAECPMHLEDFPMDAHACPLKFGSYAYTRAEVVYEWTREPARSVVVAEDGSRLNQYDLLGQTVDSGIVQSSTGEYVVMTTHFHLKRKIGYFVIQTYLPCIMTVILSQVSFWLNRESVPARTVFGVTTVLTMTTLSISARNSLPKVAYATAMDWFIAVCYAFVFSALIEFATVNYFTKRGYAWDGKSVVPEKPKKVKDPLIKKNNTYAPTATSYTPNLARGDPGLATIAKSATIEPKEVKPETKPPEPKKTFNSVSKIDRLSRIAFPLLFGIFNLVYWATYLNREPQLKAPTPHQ", "sequence (P28472 26-473 partner)": "as the sequence (P28472 26-473 partner) above", "sequence (P18507 40-475)": "as the sequence (P18507 40-475) above", "assay_type": "cell-based", "conditions": "HEK293 cells, human α1β3γ2, peak GABA EC15-evoked current"}, "hGABAAR (α5β3γ2)": {"target": "hGABAAR (α5β3γ2) (Homo sapiens, UniProt P18507+P31644)", "sequence (P31644 32-462)": "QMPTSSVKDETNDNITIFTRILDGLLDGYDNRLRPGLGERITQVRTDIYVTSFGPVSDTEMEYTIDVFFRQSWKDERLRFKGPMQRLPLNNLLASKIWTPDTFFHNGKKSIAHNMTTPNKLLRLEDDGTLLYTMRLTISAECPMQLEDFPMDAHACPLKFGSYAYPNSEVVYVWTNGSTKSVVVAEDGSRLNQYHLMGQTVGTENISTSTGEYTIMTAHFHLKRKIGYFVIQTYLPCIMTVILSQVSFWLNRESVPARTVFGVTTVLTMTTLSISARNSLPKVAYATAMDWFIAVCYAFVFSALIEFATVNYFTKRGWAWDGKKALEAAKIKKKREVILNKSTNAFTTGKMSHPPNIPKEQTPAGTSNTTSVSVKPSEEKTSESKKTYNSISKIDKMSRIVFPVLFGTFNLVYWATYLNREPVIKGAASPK", "sequence (P28472 26-473 partner)": "as the sequence (P28472 26-473 partner) above", "sequence (P18507 40-475)": "as the sequence (P18507 40-475) above", "assay_type": "cell-based"}, "hGABAAR (α3β3γ2)": {"target": "hGABAAR (α3β3γ2) (Homo sapiens, UniProt P18507+P34903)", "sequence (P34903 29-492)": "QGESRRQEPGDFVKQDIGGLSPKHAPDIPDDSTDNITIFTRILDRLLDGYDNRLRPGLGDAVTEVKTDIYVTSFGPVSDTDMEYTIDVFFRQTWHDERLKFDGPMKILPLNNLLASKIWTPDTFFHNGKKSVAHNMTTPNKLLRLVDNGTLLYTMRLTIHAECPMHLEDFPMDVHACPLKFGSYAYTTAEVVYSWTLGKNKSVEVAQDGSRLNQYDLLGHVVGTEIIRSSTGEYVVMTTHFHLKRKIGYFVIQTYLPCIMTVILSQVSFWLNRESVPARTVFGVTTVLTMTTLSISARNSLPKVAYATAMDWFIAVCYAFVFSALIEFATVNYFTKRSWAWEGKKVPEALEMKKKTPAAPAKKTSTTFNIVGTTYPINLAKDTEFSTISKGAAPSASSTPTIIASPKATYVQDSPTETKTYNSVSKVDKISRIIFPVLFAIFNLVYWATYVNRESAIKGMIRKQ", "sequence (P28472 26-473 partner)": "as the sequence (P28472 26-473 partner) above", "sequence (P18507 40-475)": "as the sequence (P18507 40-475) above", "assay_type": "cell-based"}, "[2]": {"conditions": "ref Poe et al., 2016; cited from earlier work"}, "rats [3]": {"test_system": "rats", "experiment": "Pentylenetetrazole", "assay_type": "in vivo, rat", "conditions": "i.p.", "summary_of_the_method": "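Male Sprague Dawley rats (90–110 g), test compound suspended in 1% hydroxyethylcellulose/0.05% tween 80/0.05% antifoam, given 30 mg/kg i.p. 30 min before testing. Percent of rats without clonic convulsions recorded, 5 rats/group (vehicle 20), Fisher's exact test.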"}},
  "note": "Entries after “also recorded” stand apart in the source; their conditions may differ. Where two headings read alike, the source gives them in different places. Marks after values point to notes of the source that are not given here.",
  "data": [
    {"smiles": "C#Cc1ccc2c(c1)C(c1ccccn1)=NCc1c(-c3cnco3)ncn1-2", "note": "[Compound 9, 5-(8-Ethynyl-6-(pyridin-2-yl)-4H-benzo[f]imidazo[1,5-a][1,4]diazepin-3-yl)oxazole]", "values": [
      {"measurement": "acid-induced pain behaviors", "setting": "mice", "value": "attenuated acid-induced pain behaviors"},
      {"measurement": "activity in Vogel conflict test (punished drinking)", "setting": "rats [1]; ref Poe et al., 2016, listed as KRM-II-81", "value": "increased punished drinking; also recorded: efficacious"}
    ]},
    {"smiles": "CN1C(=O)CN=C(c2ccccc2)c2cc(Cl)ccc21", "note": "[Diazepam, diazepam]", "values": [
      {"measurement": "GABAA-a2 Max (%GABA)", "setting": "hGABAAR (α2β3γ2); HEK293 cells, human α2β3γ2, peak GABA EC15-evoked current", "value": 203.4, "unit": "%GABA"},
      {"measurement": "GABAA-a1 Max (%GABA)", "setting": "hGABAAR (α1β3γ2)", "value": 171.9, "unit": "%GABA"},
      {"measurement": "GABAA-a5 Max (%GABA)", "setting": "hGABAAR (α5β3γ2); HEK293 cells, human α5β3γ2, peak GABA EC15-evoked current", "value": 220.7, "unit": "%GABA"},
      {"measurement": "GABAA-a3 Max (%GABA)", "setting": "hGABAAR (α3β3γ2); HEK293 cells, human α3β3γ2, peak GABA EC15-evoked current", "value": 265.6, "unit": "%GABA"}
    ]},
    {"smiles": "NCCCC(=O)O", "note": "[GABA]", "values": [
      {"measurement": "average maximum negative current amplitude", "setting": "hGABAAR (α2β3γ2); saturating concentration of GABA, α2β3γ2", "value": 0.8, "unit": "nA"},
      {"measurement": "average maximum negative current amplitude", "setting": "hGABAAR (α5β3γ2); saturating concentration of GABA, α5β3γ2", "value": 0.9, "unit": "nA"},
      {"measurement": "average maximum negative current amplitude", "setting": "hGABAAR (α3β3γ2); saturating concentration of GABA, α3β3γ2", "value": 1.0, "unit": "nA"}
    ]},
    {"smiles": "C#Cc1ccc2c(c1)C(c1ccccn1)=NCc1c(C(=O)OCC)ncn1-2", "note": "[HZ-166]", "values": [
      {"measurement": "marble-burying", "setting": "[2]", "value": "decreased marble-burying"},
      {"measurement": "reduction of convulsions induced by PTZ", "setting": "rats [3]; 30 mg/kg", "value": 60, "unit": "%"},
      {"measurement": "activity in Vogel conflict test (punished drinking)", "setting": "rats [1]; ref Poe et al., 2016", "value": "not active"}
    ]},
    {"smiles": "CCCC(CCC)C(=O)O", "note": "[Valpro, valproic acid]", "values": [
      {"measurement": "Anticonvulsant Effect (percent of animals protected, no clonic convulsions)", "setting": "rats [3]; valproic acid 300 mg/kg, 35 mg/kg pentylenetetrazole s.c.", "value": "100 ^* percent"}
    ]}
  ]
}
